Results taken from ChEMBL document CHEMBL3421606, “Organoselenocyanates and symmetrical diselenides redox modulators: Design, synthesis and biological evaluation” (Eur J Med Chem, 2015).
pIC50: −log10 of the molar value.

Columns and labels:
[1] = Antioxidant activity assessed as glutathione peroxidase like activity after 3 mins by spectrophotometry; type: physicochemical; details: 0.05 h
How it was run: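 NADPH-glutathione reductase coupled assay in 50 mM phosphate buffer with 0.1% Triton X-100, plus glutathione, glutathione reductase and NADPH. Compound at 41 µM; reaction started with 0.8 mM H2O2. A340 recorded over 3 min to give ΔA/min, background-corrected for H2O2+GSH and for compound colour. Ebselen 41 µM as reference.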

[2] = Antioxidant activity assessed as DPPH free radical scavenging activity after 30 mins by spectrophotometry; type: physicochemical; details: 0.5 h
How it was run: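 Compounds in methanol at 1 mg/ml. 200 µL added to 0.4 ml of 0.1 mM DPPH in methanol. Kept 30 min in the dark, then absorbance read at 517 nm against a blank (methanol, no DPPH). Scavenging % = (A blank − A sample)/A blank x 100. Ascorbic acid and ebselen served as reference antioxidants.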

[3] = Antioxidant activity assessed as bleomycin-Fe2+-induced DNA degradation after 1 hr by spectrophotometry; type: physicochemical
How it was run: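 Mix of calf thymus DNA 0.5 mg/ml, bleomycin sulfate 0.05 mg/ml, MgCl2 5 mM, FeCl3 and test compound 2 mM, held 1 h at 37 °C. Stopped with EDTA, then 1% TBA and 25% HCl added, heated 80 °C 30 min. Cooled and centrifuged; TBA-reactive substances read at 532 nm as MDA equivalents. Ascorbic acid as reference. Means of 3 replicates.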

[4] = test system: HepG2; assay: Cytotoxicity against human HepG2 cells after 48 hrs by MTT assay; type: functional, cell-based; details: for pIC50: Homo sapiens, HepG2, 48 h, read-out: IC50; for IC50: hepg2
How it was run: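 HepG2 grown in DMEM with 10% calf serum at 37 °C. Seeded at 50,000 cells/mL, grown 2 days, then serial compound dilutions added for 48 h at 37 °C, 10% CO2. MTT at 0.5 mg/mL final for 2 h; formazan dissolved in DMSO and read at 590 nm. IC50 = concentration giving 50% of untreated-control absorbance, from dose-response curves, mean of two parallel experiments. 5-FU as reference.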

[5] = test system: Candida albicans; assay: Antimicrobial activity against Candida albicans assessed as diameter of inhibition zone after 1 day by agar diffusion assay; type: functional
How it was run: (§1)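 Agar well/disc diffusion. 100 µL of suspension, 1x10^8 CFU/mL bacteria on nutrient agar or 1x10^4 spores/mL C. albicans on potato dextrose agar. 6 mm paper discs soaked with 20 µl of 1 mg/ml compound (20 µg per disc), incubated at 30°C. Inhibition zone diameter (mm) read after 1 and 2 days. Ampicillin (bacteria) and clotrimazole (fungus) controls at the same concentration.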

[6] = test system: Staphylococcus aureus; assay: Antimicrobial activity against Staphylococcus aureus assessed as diameter of inhibition zone after 2 days by agar diffusion assay relative to ampicillin; type: functional; parameters: concentration or dose not given beside the values
How it was run: (§2)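 Agar diffusion with 6 mm discs carrying 20 µL of 1 mg/ml compound on nutrient agar seeded with 1x10^8 CFU/mL bacteria, incubated at 30°C. Ampicillin run the same way at the same concentration. % activity index = inhibition zone of compound / inhibition zone of ampicillin x 100.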

[7] = test system: Staphylococcus aureus; assay: Antimicrobial activity against Staphylococcus aureus assessed as diameter of inhibition zone after 2 days by agar diffusion assay; type: functional; how it was run: as §1
[8] = test system: Escherichia coli; assay: Antimicrobial activity against Escherichia coli assessed as diameter of inhibition zone after 2 days by agar diffusion assay relative to ampicillin; type: functional; how it was run: as §2
[9] = test system: Escherichia coli; assay: Antimicrobial activity against Escherichia coli assessed as diameter of inhibition zone after 2 days by agar diffusion assay; type: functional; how it was run: as §1

N#C[Se]c1ccc(N2C(=O)CCCC2=O)cc1
Activity [1]: Active | Activity [2]: Not Active | OD [3]: 0.078 | pIC50 [4]: 4.33

CC(C)C(C(=O)NC(C)(C)C)N(CCc1c[nH]c2ccccc12)C(=O)c1ccccc1[Se][Se]c1ccccc1C(=O)N(CCc1c[nH]c2ccccc12)C(C(=O)NC(C)(C)C)C(C)C (stereo not drawn)
Activity [1]: Active | Activity [2]: Not Active | OD [3]: 0.07 | pIC50 [4]: 4.35

Clc1ccccc1C(c1ccccc1)(c1ccccc1)n1ccnc1 [CLOTRIMAZOLE]
diameter of the inhibition zone (DIZ) [5]: 28 mm

O=C1CCC(=O)N1c1ccc([Se][Se]c2ccc(N3C(=O)CCC3=O)cc2)cc1
Activity_index [6]: 64% | diameter of the inhibition zone (DIZ) [7]: 14 mm | Activity [1]: Active | Activity [2]: Not Active | OD [3]: 0.074 | pIC50 [4]: 4.85

O=C(O)CCC(=O)Nc1ccc([Se][Se]c2ccc(NC(=O)CCC(=O)O)cc2)cc1
Activity_index [6]: 91% | diameter of the inhibition zone (DIZ) [7]: 20 mm | Activity [1]: Active | Activity [2]: Active | diameter of the inhibition zone (DIZ) [5]: 19 mm | OD [3]: 0.088 | IC50 [4]: Not Active

N#C[Se]c1ccc(NC(=O)/C=C\C(=O)O)cc1
Activity_index [6]: 73% | diameter of the inhibition zone (DIZ) [7]: 16 mm | Activity [2]: Active | diameter of the inhibition zone (DIZ) [5]: 27 mm | OD [3]: 0.051 | pIC50 [4]: 5.30

N#C[Se]c1ccc(-n2[se]c3ccccc3c2=O)cc1
Activity [1]: Not Active | Activity [2]: Active | OD [3]: 0.09 | pIC50 [4]: 4.19

O=C1C=CC(=O)N1c1ccc([Se][Se]c2ccc(N3C(=O)C=CC3=O)cc2)cc1
Activity_index [8]: 29% | Activity [1]: Active | diameter of the inhibition zone (DIZ) [9]: 7 mm | Activity [2]: Active | OD [3]: 0.055 | pIC50 [4]: 4.89

N#C[Se]c1ccc(NC(=O)CCCC(=O)O)cc1
Activity_index [6]: 91% | diameter of the inhibition zone (DIZ) [7]: 20 mm | Activity [1]: Active | Activity [2]: Not Active | OD [3]: 0.068 | pIC50 [4]: 5.15

O=c1[nH]cc(F)c(=O)[nH]1 [FLUOROURACIL]
pIC50 [4]: 5.10

O=C1O[C@H]([C@@H](O)CO)C(O)=C1O [ASCORBIC ACID]
OD [3]: 0.062

CC(C)C(C(=O)NC(C)(C)C)N(Cc1ccccc1)C(=O)c1ccccc1[Se][Se]c1ccccc1C(=O)N(Cc1ccccc1)C(C(=O)NC(C)(C)C)C(C)C (stereo not drawn)
Activity [1]: Active | Activity [2]: Not Active | OD [3]: 0.073 | IC50 [4]: Not Active

Cc1ccc(C(C(=O)NC(C)(C)C)N(CCc2c[nH]c3ccccc23)C(=O)c2ccccc2[Se][Se]c2ccccc2C(=O)N(CCc2c[nH]c3ccccc23)C(C(=O)NC(C)(C)C)c2ccc(C)cc2)cc1 (stereo not drawn)
Activity_index [6]: 55% | diameter of the inhibition zone (DIZ) [7]: 12 mm | Activity [1]: Active | Activity [2]: Not Active | OD [3]: 0.073 | IC50 [4]: Not Active

O=c1c2ccccc2[se]n1-c1ccccc1 [EBSELEN]
Activity [1]: Active | Activity [2]: Active

N#C[Se]c1ccc(N2C(=O)CCC2=O)cc1
Activity_index [6]: 95% | diameter of the inhibition zone (DIZ) [7]: 21 mm | Activity [2]: Not Active | diameter of the inhibition zone (DIZ) [5]: 28 mm | OD [3]: 0.065 | IC50 [4]: Not Active

O=c1c2ccccc2[se]n1-c1ccc([Se][Se]c2ccc(-n3[se]c4ccccc4c3=O)cc2)cc1
Activity [1]: Not Active | Activity [2]: Active | OD [3]: 0.06 | pIC50 [4]: 4.40

O=C(O)CCCC(=O)Nc1ccc([Se][Se]c2ccc(NC(=O)CCCC(=O)O)cc2)cc1
Activity_index [6]: 91% | diameter of the inhibition zone (DIZ) [7]: 20 mm | Activity [1]: Active | Activity [2]: Active | diameter of the inhibition zone (DIZ) [5]: 16 mm | OD [3]: 0.083 | pIC50 [4]: 4.17

CC1(C)S[C@@H]2[C@H](NC(=O)[C@H](N)c3ccccc3)C(=O)N2[C@H]1C(=O)O [AMPICILLIN]
diameter of the inhibition zone (DIZ) [7]: 22 mm | diameter of the inhibition zone (DIZ) [9]: 24 mm

O=C1CCCC(=O)N1c1ccc([Se][Se]c2ccc(N3C(=O)CCCC3=O)cc2)cc1
Activity_index [6]: 90% | diameter of the inhibition zone (DIZ) [7]: 21 mm | Activity [1]: Active | Activity [2]: Not Active | OD [3]: 0.09 | pIC50 [4]: 4.46

N#C[Se]c1ccc(NC(=O)CCC(=O)O)cc1
Activity_index [6]: 68% | diameter of the inhibition zone (DIZ) [7]: 15 mm | Activity [2]: Active | OD [3]: 0.053 | IC50 [4]: Not Active

O=C(O)/C=C\C(=O)Nc1ccc([Se][Se]c2ccc(NC(=O)/C=C\C(=O)O)cc2)cc1
Activity_index [6]: 95% | diameter of the inhibition zone (DIZ) [7]: 21 mm | Activity [1]: Active | Activity [2]: Active | OD [3]: 0.089 | pIC50 [4]: 5.52

N#C[Se]c1ccc(N2C(=O)C=CC2=O)cc1
Activity [1]: Active | Activity [2]: Not Active | OD [3]: 0.082 | pIC50 [4]: 6.22
